In PMC3264876 (Pharmaceutical Research, 2011):

Assay: Nonsink release testing in MFDS
Assay type: physicochemical
Summary of the method: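 Nanoparticle or bulk crystalline suspensions (nanoparticles at about 6 mg/mL solids, various drug loadings) diluted to 40 μgA/mL in MFDS. MFDS: 7.3 mM NaTC, 1.4 mM POPC, phosphate/NaCl, pH 6.5, 290 mOsm. Stirred at 60 rpm. Duplicate aliquots per time point spun through 100-kDa MWCO filters, 12,000 rpm, 5 min. Free drug is dissolved plus micellar; split estimated from micelle partition coefficient and micelle volume fraction.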

- equilibrium partition coefficient into bile-salt micelles (MFDS): approximately 1,000
- maximum concentration in MFDS (dissolved plus in bile-salt micelles) (MFDS pH 6.5, dose 40 μgA/mL): 16 µg/mL
- time to reach maximum concentration in MFDS (MFDS, 40 μgA/mL): at least 1 h
- concentration of celecoxib in bile-salt micelles (MFDS, equilibrium): about 13.5 μg/mL
- dissolved celecoxib concentration at equilibrium (MFDS, from micelle partition coefficient and 0.5% micelle volume): approximately 2.5 μg/mL
SMILES: Cc1ccc(-c2cc(C(F)(F)F)nn2-c2ccc(S(N)(=O)=O)cc2)cc1 [celecoxib]
